Reference: ChEMBL document CHEMBL3739255, “Novel Series of Dihydropyridinone P2X7 Receptor Antagonists” (J Med Chem, 2015)

Tests used:
[1] = target: Adrenergic receptor alpha-1 (Rattus norvegicus) (UniProt P15823+P23944+P43140); assay: Inhibition of rat alpha1-adrenoceptor at 10 uM
In short: (§1)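 Outsourced broad receptor-screening panel of 78 targets, each tested at a single 10 uM concentration; read-out is percent inhibition. Detailed conditions are given only in the Supporting Information.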

[2] = Binding affinity to Cytochrome P450 in rat liver microsomes at 10 uM incubated for 30 mins; format: ADME; conditions: 0.5 h
In short: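 Covalent binding in rat and human liver microsomes, run both without and with NADPH.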

Rattus norvegicus [3] = species on record: Rattus norvegicus; assay: Inhibition of rat sodium channel site 2 at 10 uM by radioligand binding assay
In short: (§2)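 Single-concentration screen at 10 uM in a commercial 78-receptor panel run by CEREP; results are given as % inhibition.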

[4] = target: Type-1 angiotensin II receptor (Homo sapiens) (UniProt P30556); assay: Inhibition of human angiotensin 2 receptor 1 at 10 uM; in short: as §1
Type-1 angiotensin II receptor (Homo sapiens), sequence (P30556 whole entry): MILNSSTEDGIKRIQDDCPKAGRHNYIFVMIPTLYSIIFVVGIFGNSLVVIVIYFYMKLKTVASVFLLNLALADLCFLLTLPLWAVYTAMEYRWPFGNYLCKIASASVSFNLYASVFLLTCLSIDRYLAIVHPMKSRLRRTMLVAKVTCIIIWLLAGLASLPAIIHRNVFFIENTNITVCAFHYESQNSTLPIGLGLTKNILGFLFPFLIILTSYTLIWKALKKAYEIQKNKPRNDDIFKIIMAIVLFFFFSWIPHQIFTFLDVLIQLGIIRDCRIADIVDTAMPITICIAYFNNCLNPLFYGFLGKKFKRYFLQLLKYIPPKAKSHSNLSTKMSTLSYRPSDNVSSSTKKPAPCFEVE

[5] = target: P2X2/P2X3 heterotrimeric receptor (Homo sapiens, UniProt P56373+Q9UBL9); assay: Inhibition of P2X2/3R (unknown origin); format: protein-complex assay
In short: (§3)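 Selectivity at other P2X receptor subtypes, read as IC50 in a FLIPR Ca2+ flux assay.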

[6] = target: Adenosine receptor A2a (Homo sapiens) (UniProt P29274); assay: Inhibition of human adenosine A2A receptor at 10 uM by radioligand binding assay; in short: as §1
[7] = target: adenosine A3 receptor (Homo sapiens) (UniProt P0DMS8); assay: Inhibition of human adenosine A3 receptor at 10 uM by radioligand binding assay
[8] = target: Muscarinic acetylcholine receptor M3 (Homo sapiens) (UniProt P20309); assay: Inhibition of human muscarinic M3 receptor at 10 uM; in short: as §1
[9] = target: 5-hydroxytryptamine receptor 1A (Homo sapiens) (UniProt P08908); assay: Inhibition of human 5-HT1A receptor at 10 uM
5-hydroxytryptamine receptor 1A (Homo sapiens), sequence (P08908 whole entry): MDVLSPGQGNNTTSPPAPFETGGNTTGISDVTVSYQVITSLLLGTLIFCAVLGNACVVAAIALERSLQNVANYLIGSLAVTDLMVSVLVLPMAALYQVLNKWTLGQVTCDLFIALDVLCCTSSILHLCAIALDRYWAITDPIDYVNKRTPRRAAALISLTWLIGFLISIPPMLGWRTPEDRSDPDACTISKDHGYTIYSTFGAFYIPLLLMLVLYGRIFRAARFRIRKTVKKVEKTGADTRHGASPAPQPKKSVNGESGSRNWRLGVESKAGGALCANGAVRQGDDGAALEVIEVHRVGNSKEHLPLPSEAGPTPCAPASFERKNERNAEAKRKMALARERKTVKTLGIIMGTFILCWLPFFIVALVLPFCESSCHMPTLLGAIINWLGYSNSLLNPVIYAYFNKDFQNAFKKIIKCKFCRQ
In short: (§4)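 Commercial receptor scan across a 78-target panel, with percent inhibition measured at a test concentration of 10 uM.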

[10] = target: C-C chemokine receptor type 1 (Homo sapiens) (UniProt P32246); assay: Inhibition of human CCR1 at 10 uM by radioligand binding assay; in short: as §4
C-C chemokine receptor type 1 (Homo sapiens), sequence (P32246 whole entry): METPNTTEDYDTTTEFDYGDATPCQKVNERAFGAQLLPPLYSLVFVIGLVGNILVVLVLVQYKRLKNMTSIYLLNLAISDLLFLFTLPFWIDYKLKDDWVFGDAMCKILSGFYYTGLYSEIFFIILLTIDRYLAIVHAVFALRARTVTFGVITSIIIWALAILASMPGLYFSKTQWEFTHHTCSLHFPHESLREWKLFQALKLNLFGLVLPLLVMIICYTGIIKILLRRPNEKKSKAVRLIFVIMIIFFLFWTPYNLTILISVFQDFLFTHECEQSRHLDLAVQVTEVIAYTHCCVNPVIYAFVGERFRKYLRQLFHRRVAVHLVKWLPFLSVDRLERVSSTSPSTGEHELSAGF

[11] = target: Neuropeptide Y receptor type 1 (Homo sapiens) (UniProt P25929); assay: Inhibition of human neuropeptide Y1 receptor at 10 uM by radioligand binding assay; in short: as §1
P2X purinoceptor 7 = P2X purinoceptor 7 (Rattus norvegicus, UniProt Q64663); assay: Antagonist activity at rat P2X7R expressed in BzATP-stimulated HEK293 cells incubated for 20 mins followed by BzATP stimulation measured every 1 sec for 60 secs followed by 3 sec intervals for 4 mins by FLIPR Ca2+ assay in presence of ionomycin; format: cell-based
P2X purinoceptor 7, sequence (Q64663 whole entry): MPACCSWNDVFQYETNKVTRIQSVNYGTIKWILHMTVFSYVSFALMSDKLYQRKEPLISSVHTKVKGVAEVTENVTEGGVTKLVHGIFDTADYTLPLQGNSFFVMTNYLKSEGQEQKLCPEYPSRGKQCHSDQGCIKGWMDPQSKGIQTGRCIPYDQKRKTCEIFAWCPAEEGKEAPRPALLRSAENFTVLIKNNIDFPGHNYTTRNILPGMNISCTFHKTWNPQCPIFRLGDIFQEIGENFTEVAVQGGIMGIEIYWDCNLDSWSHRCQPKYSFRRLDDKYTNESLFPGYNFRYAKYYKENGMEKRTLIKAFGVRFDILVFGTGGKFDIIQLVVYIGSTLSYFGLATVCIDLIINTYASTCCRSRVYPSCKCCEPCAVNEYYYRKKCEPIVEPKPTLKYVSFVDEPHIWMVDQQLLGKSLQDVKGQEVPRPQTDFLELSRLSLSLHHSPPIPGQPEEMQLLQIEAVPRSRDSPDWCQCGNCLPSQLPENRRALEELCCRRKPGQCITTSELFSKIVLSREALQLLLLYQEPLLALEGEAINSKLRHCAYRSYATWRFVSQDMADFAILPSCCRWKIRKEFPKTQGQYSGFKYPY

P2X purinoceptor 3 = P2X purinoceptor 3 (Homo sapiens, UniProt P56373); assay: Inhibition of P2X3R (unknown origin); in short: as §3
[12] = target: Peroxisome proliferator-activated receptor gamma (Homo sapiens) (UniProt P37231); assay: Inhibition of human PPARgamma at 10 uM; in short: as §1
[13] = target: 5-hydroxytryptamine receptor 2B (Homo sapiens) (UniProt P41595); assay: Inhibition of human 5-HT2B receptor at 10 uM by radioligand binding assay; in short: as §4
5-hydroxytryptamine receptor 2B (Homo sapiens), sequence (P41595 whole entry): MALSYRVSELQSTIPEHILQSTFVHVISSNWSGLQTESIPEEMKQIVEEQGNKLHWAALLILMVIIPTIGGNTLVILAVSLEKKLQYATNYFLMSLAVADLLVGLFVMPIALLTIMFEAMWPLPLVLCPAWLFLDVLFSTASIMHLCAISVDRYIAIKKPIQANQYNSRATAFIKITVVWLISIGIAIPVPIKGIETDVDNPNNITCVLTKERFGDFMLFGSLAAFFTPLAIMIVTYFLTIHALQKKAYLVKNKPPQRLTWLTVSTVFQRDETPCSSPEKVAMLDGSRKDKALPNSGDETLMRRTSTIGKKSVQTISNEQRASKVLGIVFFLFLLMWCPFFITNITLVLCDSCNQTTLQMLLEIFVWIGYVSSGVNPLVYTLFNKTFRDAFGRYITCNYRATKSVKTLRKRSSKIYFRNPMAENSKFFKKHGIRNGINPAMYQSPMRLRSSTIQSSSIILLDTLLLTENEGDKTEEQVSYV

[14] = target: Histamine H1 receptor (Homo sapiens) (UniProt P35367); assay: Inhibition of human histamine H1 receptor at 10 uM; in short: as §1
[15] = target: Small conductance calcium-activated potassium channel (Rattus norvegicus) (UniProt P70604+P70606+P70605); assay: Inhibition of rat small conductance calcium-activated potassium channel at 10 uM by radioligand binding assay; format: protein assay; in short: as §2
[16] = target: Beta-1 adrenergic receptor (Homo sapiens) (UniProt P08588); assay: Inhibition of human beta1-adrenoceptor at 10 uM by radioligand binding assay; in short: as §1
Beta-1 adrenergic receptor (Homo sapiens), sequence (P08588 whole entry, looked up): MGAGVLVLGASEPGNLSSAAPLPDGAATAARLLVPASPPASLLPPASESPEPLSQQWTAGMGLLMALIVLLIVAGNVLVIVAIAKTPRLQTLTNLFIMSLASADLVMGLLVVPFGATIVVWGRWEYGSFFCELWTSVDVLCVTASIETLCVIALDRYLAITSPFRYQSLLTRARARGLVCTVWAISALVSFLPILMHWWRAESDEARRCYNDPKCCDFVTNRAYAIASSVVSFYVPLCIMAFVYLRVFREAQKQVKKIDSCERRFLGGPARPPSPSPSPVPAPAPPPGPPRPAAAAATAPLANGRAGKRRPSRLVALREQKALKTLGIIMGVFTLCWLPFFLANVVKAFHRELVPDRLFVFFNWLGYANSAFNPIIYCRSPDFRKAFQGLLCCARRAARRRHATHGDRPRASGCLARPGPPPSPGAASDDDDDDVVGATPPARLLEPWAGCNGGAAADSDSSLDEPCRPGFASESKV

[17] = target: Prostacyclin receptor (Homo sapiens) (UniProt P43119); assay: Inhibition of human PGI2 receptor at 10 uM by radioligand binding assay; in short: as §1
Prostacyclin receptor (Homo sapiens), sequence (P43119 whole entry): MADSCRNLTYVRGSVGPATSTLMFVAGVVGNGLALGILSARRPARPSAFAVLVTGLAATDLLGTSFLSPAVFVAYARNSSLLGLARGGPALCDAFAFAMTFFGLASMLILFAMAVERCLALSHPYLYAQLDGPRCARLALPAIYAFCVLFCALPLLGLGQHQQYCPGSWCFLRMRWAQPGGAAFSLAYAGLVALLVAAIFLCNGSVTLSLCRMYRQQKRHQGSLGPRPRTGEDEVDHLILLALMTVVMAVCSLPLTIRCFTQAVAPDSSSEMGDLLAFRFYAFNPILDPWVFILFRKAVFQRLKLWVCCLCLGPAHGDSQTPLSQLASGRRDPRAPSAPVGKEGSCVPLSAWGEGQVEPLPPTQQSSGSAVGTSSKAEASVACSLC

Plasma [18] = assay: Metabolic stability in rat plasma at 10 uM after 4 hrs by LC/MS/MS analysis; format: ADME, cell-free
P2X purinoceptor 4 = P2X purinoceptor 4 (Homo sapiens, UniProt Q99571); assay: Inhibition of P2X4R (unknown origin); in short: as §3
Plasma [19] = assay: Metabolic stability in human plasma at 10 uM after 4 hrs by LC/MS/MS analysis; format: ADME, cell-free
[20] = target: D(3) dopamine receptor (Homo sapiens) (UniProt P35462); assay: Inhibition of human dopamine D3 receptor at 10 uM; in short: as §1
D(3) dopamine receptor (Homo sapiens), sequence (P35462 whole entry): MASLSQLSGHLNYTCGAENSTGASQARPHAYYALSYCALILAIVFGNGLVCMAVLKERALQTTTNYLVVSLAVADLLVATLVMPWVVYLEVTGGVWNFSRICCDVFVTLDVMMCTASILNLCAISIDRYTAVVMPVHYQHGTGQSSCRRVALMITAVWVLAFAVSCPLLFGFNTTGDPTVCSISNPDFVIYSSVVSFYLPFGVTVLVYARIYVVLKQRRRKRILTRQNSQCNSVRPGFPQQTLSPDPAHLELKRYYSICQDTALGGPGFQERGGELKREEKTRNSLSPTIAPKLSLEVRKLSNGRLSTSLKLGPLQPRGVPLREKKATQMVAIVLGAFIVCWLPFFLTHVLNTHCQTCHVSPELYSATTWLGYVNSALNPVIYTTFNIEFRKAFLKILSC

[21] = target: Prostaglandin E2 receptor EP4 subtype (Homo sapiens) (UniProt P35408); assay: Inhibition of human prostanoid EP4 receptor at 10 uM by radioligand binding assay; in short: as §1
[22] = Volume of distribution at steady state in rat at 2 mg/kg, po and 0.5 mg/kg, iv administered as single dose; format: ADME, organism-based; conditions: in vivo, read-out: Vdss
In short: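 Rats given a single dose, iv 0.5 mg/kg or po 2 mg/kg, with n ≥ 2 per time point. Bioavailability is derived from the po and iv exposures. Vdss is reported in L/kg.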

[23] = target: D(2) dopamine receptor (Homo sapiens) (UniProt P14416); assay: Inhibition of human dopamine D2S receptor at 10 uM; in short: as §1
Rattus norvegicus [24] = species on record: Rattus norvegicus; assay: Inhibition of rat GABA-chloride channel receptor at 10 uM by radioligand binding assay; in short: as §1
Rattus norvegicus [25] = species on record: Rattus norvegicus; assay: Inhibition of rat sigma receptor at 10 uM; in short: as §2
[26] = target: Thromboxane A2 receptor (Homo sapiens) (UniProt P21731); assay: Inhibition of human TP prostanoid receptor at 10 uM by radioligand binding assay; in short: as §1
Rattus norvegicus [27] = species on record: Rattus norvegicus; assay: Inhibition of rat bombesin receptor at 10 uM; in short: as §2
[28] = target: Vasopressin V1a receptor (Homo sapiens) (UniProt P37288); assay: Inhibition of human vasopressin V1a receptor at 10 uM by radioligand binding assay; in short: as §1
Vasopressin V1a receptor (Homo sapiens), sequence (P37288 whole entry, looked up): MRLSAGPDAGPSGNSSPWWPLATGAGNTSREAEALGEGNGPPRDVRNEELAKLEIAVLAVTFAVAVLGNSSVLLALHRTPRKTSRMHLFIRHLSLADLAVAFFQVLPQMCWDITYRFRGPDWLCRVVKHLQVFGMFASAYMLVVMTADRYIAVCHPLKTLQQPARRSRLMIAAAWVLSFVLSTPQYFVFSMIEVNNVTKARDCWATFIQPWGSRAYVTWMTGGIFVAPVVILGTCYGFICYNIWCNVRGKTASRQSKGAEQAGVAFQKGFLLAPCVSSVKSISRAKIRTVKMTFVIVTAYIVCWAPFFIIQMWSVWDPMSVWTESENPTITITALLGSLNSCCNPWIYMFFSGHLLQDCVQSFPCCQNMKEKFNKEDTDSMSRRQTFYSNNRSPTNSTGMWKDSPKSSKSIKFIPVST

[29] = Metabolic stability in human plasma; format: ADME, cell-free; conditions: read-out: Stability (converted)
In short: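 Compound incubated in human plasma for 4 h and monitored for degradation.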

[30] = target: 5-hydroxytryptamine receptor 2A (Homo sapiens) (UniProt P28223); assay: Inhibition of human 5-HT2A receptor at 10 uM; in short: as §4
5-hydroxytryptamine receptor 2A (Homo sapiens), sequence (P28223 whole entry): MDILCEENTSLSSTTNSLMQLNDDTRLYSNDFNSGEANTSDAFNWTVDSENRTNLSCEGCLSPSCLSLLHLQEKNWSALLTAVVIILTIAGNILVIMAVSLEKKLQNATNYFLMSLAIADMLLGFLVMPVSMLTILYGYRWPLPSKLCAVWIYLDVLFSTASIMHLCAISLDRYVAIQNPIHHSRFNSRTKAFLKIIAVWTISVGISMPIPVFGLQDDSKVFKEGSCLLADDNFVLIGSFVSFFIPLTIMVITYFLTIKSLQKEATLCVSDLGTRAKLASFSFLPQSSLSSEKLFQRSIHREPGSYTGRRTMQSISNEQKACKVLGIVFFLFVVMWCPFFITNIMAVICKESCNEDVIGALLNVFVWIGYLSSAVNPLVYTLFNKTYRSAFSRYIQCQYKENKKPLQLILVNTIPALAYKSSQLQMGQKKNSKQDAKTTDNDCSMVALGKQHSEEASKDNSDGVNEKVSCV

[31] = target: Delta-type opioid receptor (Homo sapiens) (UniProt P41143); assay: Inhibition of human delta opioid receptor at 10 uM by radioligand binding assay; in short: as §1
[32] = target: Galanin receptor type 2 (Homo sapiens) (UniProt O43603); assay: Inhibition of human galanin receptor 2 at 10 uM by radioligand binding assay; in short: as §1
[33] = target: Histamine H2 receptor (Homo sapiens) (UniProt P25021); assay: Inhibition of human histamine H2 receptor at 10 uM; in short: as §1
Histamine H2 receptor (Homo sapiens), sequence (P25021 whole entry): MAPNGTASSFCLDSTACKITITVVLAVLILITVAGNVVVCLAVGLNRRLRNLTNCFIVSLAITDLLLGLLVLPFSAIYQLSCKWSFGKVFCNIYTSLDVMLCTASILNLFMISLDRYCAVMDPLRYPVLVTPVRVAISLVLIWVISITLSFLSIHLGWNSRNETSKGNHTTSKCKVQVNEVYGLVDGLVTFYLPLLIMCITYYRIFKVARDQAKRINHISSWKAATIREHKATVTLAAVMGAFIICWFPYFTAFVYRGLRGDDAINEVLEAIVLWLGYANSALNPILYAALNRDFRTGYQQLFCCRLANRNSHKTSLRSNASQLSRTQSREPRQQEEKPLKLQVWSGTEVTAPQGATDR

[34] = target: 5-hydroxytryptamine receptor 7 (Homo sapiens) (UniProt P34969); assay: Inhibition of human 5-HT7 receptor at 10 uM by radioligand binding assay; in short: as §4
[35] = target: Prostacyclin receptor (Homo sapiens) (UniProt P43119); assay: Inhibition of human prostanoid IP1 receptor at 10 uM; format: functional; in short: as §1

inhibition [1]: < 30%
PB [2]: Not Active
inhibition (Rattus norvegicus [3]): < 30%
inhibition [4]: < 30%
IC50 [5]: > 10 µM
inhibition [6]: < 30%
inhibition [7]: < 30%
inhibition [8]: < 30%
inhibition [9]: < 30%
inhibition [10]: < 30%
inhibition [11]: < 30%
IC50 (P2X purinoceptor 7): > 10 µM
IC50 (P2X purinoceptor 3): > 10 µM
inhibition [12]: < 30%
inhibition [13]: < 30%
inhibition [14]: < 30%
inhibition [15]: < 30%
inhibition [16]: < 30%
inhibition [17]: < 30%
Stability (Plasma [18]): Stable
IC50 (P2X purinoceptor 4): > 10 µM
Stability (Plasma [19]): Stable
inhibition [20]: < 30%
inhibition [21]: < 30%
Vd [22]: 2.2 L/kg
inhibition [23]: < 30%
inhibition (Rattus norvegicus [24]): < 30%
inhibition (Rattus norvegicus [25]): < 30%
inhibition [26]: < 30%
inhibition (Rattus norvegicus [27]): < 30%
inhibition [28]: < 30%
half-life [29]: 4 h
inhibition [30]: < 30%
inhibition [31]: < 30%
inhibition [32]: < 30%
inhibition [33]: < 30%
inhibition [34]: < 30%
inhibition [35]: < 30%
Structure (SMILES): Cc1cc(Cl)c(OCCO)cc1NC(=O)C1=CNC(=O)C[C@H]1c1ccc(F)cc1
